For one data set, the system named is Trypanosoma cruzi. The data set can be described thus: Antitrypanosomal activity against Trypanosoma cruzi CL Brener clone epimastigotes assessed as inhibition of parasite growth incubated for 5 days by hemocytometry. The note with it: 120 h.
A short description of data set [1]: Selectivity index, ratio of IC50 for rat L6 cells to IC50 for Trypanosoma brucei bloodstream forms. Type of data set: toxicity, cell-based. The conditions noted are these: read-out: Ratio IC50.
The subject of data set [2] is Trypanosoma brucei. The data set can be described thus: Antitrypanosomal activity against Trypanosoma brucei bloodstream form assessed as inhibition parasite growth.
Another data set deals with L6. The data set can be described thus: Cytotoxicity against rat L6 cells after 6 days using alamar blue staining based fluorescence assay. The class given is cell-based. The note with it: L6, 144 h. The method in brief: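 Rat skeletal muscle L6 cells seeded at 1 × 10⁴ ml⁻¹ in medium containing graded compound concentrations and held 6 days at 37 °C. Alamar Blue then added, with fluorescence read after a further 8 h.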
For orientation: Alamar Blue is a resazurin reagent that responds to reducing activity.

The test system of data set [3] is Trypanosoma brucei. The data set can be described thus: Antitrypanosomal activity against Trypanosoma brucei 427 bloodstream forms assessed as inhibition of parasite growth incubated for 48 hrs by hemocytometry. The class given is functional, organism-based.
In data set [4] the test system is Trypanosoma brucei. The data set can be described thus: Antitrypanosomal activity against Trypanosoma brucei bloodstream forms assessed as inhibition parasite growth at 5 ug/ml. Type of data set: functional.
Data set [5] has as its system Trypanosoma brucei. The data set can be described thus: Antitrypanosomal activity against Trypanosoma brucei relative to rimantadine. Type of data set: functional.
Data set [6] concerns Trypanosoma brucei. The data set can be described thus: Antitrypanosomal activity against Trypanosoma brucei relative to amantadine. Type of data set: functional.

The IC50 is the concentration that inhibits the measured activity by half. As a reminder, the IC90 is the concentration at which the effect reaches the 90% level.

Calls of active or inactive are those of the source. The calls are words filed in the database; no cut-off is given here.

As for `O=C(CN1C(=O)[C@H](Cc2ccccc2)NC2(C1=O)C1CC3CC(C1)CC2C3)NO` (stereo partly specified) [listing 1 of 2 here], the IC50 is 210 nM with Trypanosoma cruzi, 332 nM with Trypanosoma brucei [2], 10400 nM with L6 and 6.8 nM in the data set with Trypanosoma brucei [3]. The figures for the IC90 in the data set on Trypanosoma cruzi and in the data set on Trypanosoma brucei [3] were 360 nM and 11.5 nM, respectively. Further, the selectivity ratio in data set [1] came to 1500.
Turning to `O=C(CN1C(=O)CNC2(C1=O)C1CC3CC(C1)CC2C3)NO` (stereo unspecified) [listing 1 of 2 here], the IC50 with Trypanosoma cruzi was 5510 nM; in the data set on L6, > 325000 nM; in the data set on Trypanosoma brucei [3] (Trypanosoma brucei, 427, 48 h) it was 90 nM. For the same compound, the IC90 came to 11100 nM in the data set with Trypanosoma cruzi and 155 nM in the data set on Trypanosoma brucei [3] (Trypanosoma brucei, 427, 48 h). Moreover, the selectivity ratio in data set [1] is > 3600.
As to `O=C(CN1C(=O)C(Cc2ccccc2)NC2(C1=O)C1CC3CC(C1)CC2C3)NO` (racemic; form 2), in the data set on Trypanosoma brucei [3], the IC50 is 18 nM and the IC90 came to 24 nM.
As for `CN1CC(=O)N(CC(=O)NO)C(=O)C12C1CC3CC(C1)CC2C3` (stereo unspecified) [listing 1 of 2 here], in the data set on Trypanosoma brucei [3], the IC50 stood at 340 nM and the IC90 amounted to 622 nM.
As to `O=C1CNC2(C(=O)N1)C1CC3CC(C1)CC2C3` (stereo unspecified), the “growth inhibition (GI)” value with Trypanosoma brucei [4] was “inactive”.
Turning to `O=C(CN1C(=O)CNC2(CCCCCCC2)C1=O)NO` [listing 1 of 2 here], in the data set on Trypanosoma brucei [3], the IC50 came out at 266 nM and the IC90 stood at 495 nM.
Take `CN1CC(=O)N(CC(=O)NO)C(=O)C12CCCCCCC2` [listing 1 of 2 here]: in the data set with Trypanosoma brucei [3], the IC50 was 162 nM and the IC90 is 327 nM.
On to `O=C(CN1C(=O)[C@@H](Cc2ccccc2)NC2(C1=O)C1CC3CC(C1)CC2C3)NO` (stereo partly specified) [listing 1 of 2 here], for which the selectivity ratio in data set [1] turned out to be 1300. The IC50 with Trypanosoma brucei [2] came to 106 nM; in the data set on L6, 11600 nM; with Trypanosoma brucei [3] (Trypanosoma brucei, 427, 48 h), 9.1 nM.
Take `O=C(CN1C(=O)CNC2(C1=O)C1CC3CC(C1)CC2C3)NO` (stereo unspecified) [listing 2 of 2 here]: in the data set with Trypanosoma brucei [3], the IC50 is 79 nM and the IC90 was 148 nM.
For `CN1CC(=O)N(CC(=O)NO)C(=O)C12CCCCCC2` [listing 1 of 2 here], in the data set with Trypanosoma brucei [3] (Trypanosoma brucei, 427, 48 h), the IC50 was 285 nM and the IC90 was determined as 673 nM.
`CN1CC(=O)N(CC(=O)NO)C(=O)C12CCCCCC2` [listing 2 of 2 here]: in the data set with Trypanosoma brucei [3], the IC50 amounted to 311 nM and the IC90 turned out to be 717 nM.
As for `O=C(CN1C(=O)CNC2(CCCCCCC2)C1=O)NO` [listing 2 of 2 here], in the data set with Trypanosoma brucei [3] (Trypanosoma brucei, 427, 48 h), the IC50 came to 300 nM and the IC90 is 635 nM.
As to `O=C(CN1C(=O)C(Cc2ccccc2)NC2(C1=O)C1CC3CC(C1)CC2C3)NO` (racemic; form 1), in data set [1], the selectivity ratio is 1400. Moreover, the IC50 with Trypanosoma brucei [2] stood at 285 nM; in the data set with L6 it was 23700 nM; in the data set with Trypanosoma brucei [3] (Trypanosoma brucei, 427, 48 h), 17 nM. For the same compound, in the data set on Trypanosoma brucei [3] (Trypanosoma brucei, 427, 48 h), the IC90 worked out at 26 nM.
In the case of `C[C@@H]1NC2(CCCCCCC2)C(=O)N(CC(=O)NO)C1=O` [listing 1 of 2 here], in the data set with Trypanosoma brucei [3] (Trypanosoma brucei, 427, 48 h), the IC50 is 125 nM and the IC90 was determined as 270 nM.
With `O=C(CN1C(=O)[C@H](Cc2ccccc2)NC2(C1=O)C1CC3CC(C1)CC2C3)NO` (stereo partly specified) [listing 2 of 2 here], in the data set on Trypanosoma brucei [3], the IC50 was found to be 42 nM and the IC90 is 80 nM.
As for `O=C(CN1C(=O)[C@H](Cc2ccccc2)NC2(CCCCCCC2)C1=O)NO` [listing 1 of 2 here], the selectivity ratio in data set [1] is 3200. For the same compound, in the data set with L6, the IC50 came out at 93800 nM. Also, in the data set with Trypanosoma brucei [3] (Trypanosoma brucei, 427, 48 h), the IC50 was 29 nM and the IC90 stood at 39 nM.
Consider `C[C@@H]1NC2(CCCCCCC2)C(=O)N(CC(=O)NO)C1=O` [listing 2 of 2 here], for which, in the data set on Trypanosoma brucei [3], the IC50 is 134 nM and the IC90 is 259 nM.
The corresponding values for `C[C@@H]1NC2(C(=O)N(CC(=O)NO)C1=O)C1CC3CC(C1)CC2C3` (stereo partly specified) [listing 1 of 2 here] are 134 nM and 276 nM.
For the compound `C[C@@H]1NC2(C(=O)N(CC(=O)NO)C1=O)C1CC3CC(C1)CC2C3` (stereo partly specified) [listing 2 of 2 here], in the data set with Trypanosoma brucei [3], the IC50 was found to be 405 nM and the IC90 was found to be 909 nM.
Consider `O=C(CN1C(=O)[C@@H](Cc2ccccc2)NC2(C1=O)C1CC3CC(C1)CC2C3)NO` (stereo partly specified) [listing 2 of 2 here], for which the IC90 in the data set with Trypanosoma brucei [3] stood at 14 nM.
With `O=C(CN1C(=O)CNC2(CCCCCC2)C1=O)NO` [listing 1 of 2 here], in the data set on Trypanosoma brucei [3] (Trypanosoma brucei, 427, 48 h), the IC50 is 1870 nM and the IC90 was 2530 nM.
Take `O=C(CN1C(=O)[C@H](Cc2ccccc2)NC2(CCCCCCC2)C1=O)NO` [listing 2 of 2 here]: in the data set with Trypanosoma brucei [3], the IC50 stood at 25 nM and the IC90 was 35 nM.
Turning to `CN1CC(=O)N(CC(=O)NO)C(=O)C12C1CC3CC(C1)CC2C3` (stereo unspecified) [listing 2 of 2 here], the IC50 in the data set with Trypanosoma cruzi amounted to 3620 nM; in the data set on L6 it was 40400 nM; in the data set on Trypanosoma brucei [3] (Trypanosoma brucei, 427, 48 h), 193 nM. Further, the IC90 in the data set on Trypanosoma cruzi is 5990 nM; in the data set on Trypanosoma brucei [3] (Trypanosoma brucei, 427, 48 h), 328 nM. Moreover, in data set [1], the selectivity ratio turned out to be 210.
With `CN1CC(=O)N(CC(=O)NO)C(=O)C12CCCCCCC2` [listing 2 of 2 here], in the data set on Trypanosoma brucei [3] (Trypanosoma brucei, 427, 48 h), the IC50 was determined as 158 nM and the IC90 was 300 nM.
Regarding `O=C1ON=C2C3CC4CC(C3)CC12C4`, the results for the “Ratio IC50” value in the data set with Trypanosoma brucei [5] and in the data set on Trypanosoma brucei [6] were 3 and 45, respectively.
Turning to `CN1CC(=O)NC(=O)C12C1CC3CC(C1)CC2C3` (stereo unspecified), the inhibition of growth at 5 µg/mL with Trypanosoma brucei [4] (read-out: GI) was 40%.
Consider `O=C(CN1C(=O)CNC2(CCCCCC2)C1=O)NO` [listing 2 of 2 here], for which, in the data set with Trypanosoma brucei [3], the IC50 is 1150 nM and the IC90 turned out to be 1710 nM.

The record behind these values is ChEMBL document CHEMBL1800014, “Novel lipophilic acetohydroxamic acid derivatives based on conformationally constrained spiro carbocyclic 2,6-diketopiperazine scaffolds with potent trypanocidal activity” (J Med Chem, 2011).
